SENP1 inh – human SENP1 catalytic domain inhibitors, primary screen, biochemical, FRET, uHTS. inhibition, % at 10 µM. Sentrin-specific protease 1 (Homo sapiens), Q9P0U3. actives 0.21% (n = 360,000). recombinant SENP1 catalytic domain, CyPet-SUMO1-YPet FRET cleavage;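 active = inhibition at least 30% at 10 µM, raw YFP signal under a set limit, fluorescence ratio 0.5 to 1.5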;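 also: 0% = enzyme with DMSO and 100% = no enzyme wells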
Target sequence (Q9P0U3 419-644 limits assumed): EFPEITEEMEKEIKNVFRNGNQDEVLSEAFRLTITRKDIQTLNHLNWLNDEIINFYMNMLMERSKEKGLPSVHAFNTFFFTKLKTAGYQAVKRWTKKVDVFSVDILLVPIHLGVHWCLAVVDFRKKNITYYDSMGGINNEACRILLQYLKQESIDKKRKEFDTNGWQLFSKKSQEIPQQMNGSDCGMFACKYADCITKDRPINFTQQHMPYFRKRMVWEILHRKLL
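Assay system: hSENP1 catalytic domain, recombinant. Amount: SENP1 enzyme, 20 pM final. Schedule: 50 min reaction, RT, dark. Technique: FRET, CFP and YFP emission. Control set: no-enzyme wells low, DMSO-plus-enzyme wells high control.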
SENP6 block – SENP6 protease inhibitors, primary screen, biochemical, luminescence, uHTS; Sentrin-specific protease 6 (Homo sapiens), Q9GZR1; Recombinant SENP6 catalytic domain, aminoluciferin luminescence; inhibition, % at 10 µM; actives 1.8% (n = 330,000); AID 2599, 2010;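 active = inhibition above about 50% at the single tested dose, limit read from the data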;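 also: plate controls were DMSO wells with enzyme for no effect and DMSO wells lacking enzyme for full effect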
SENP8 block-1 – SENP8 protease inhibitors, primary screen, biochemical, luminescence | Sentrin-specific protease 8 (Homo sapiens), Q96LD8 | purified SENP8, Z-RLRGG-aminoluciferin cleavage | inhibition, % at 10 µM | actives 1.2% (n = 330,000); in the data active = inhibition above about 50%
Target sequence (Q96LD8 whole entry, looked up): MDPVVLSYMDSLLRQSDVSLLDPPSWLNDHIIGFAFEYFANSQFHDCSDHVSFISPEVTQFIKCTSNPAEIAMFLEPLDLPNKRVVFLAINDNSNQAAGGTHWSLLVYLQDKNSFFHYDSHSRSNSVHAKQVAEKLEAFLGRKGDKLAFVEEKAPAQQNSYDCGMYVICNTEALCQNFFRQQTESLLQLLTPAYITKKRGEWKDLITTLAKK
SENP7 block – SENP7 protease inhibitors, primary screen, biochemical, luminescence, uHTS; Sentrin-specific protease 7 (Homo sapiens), Q9BQF6; recombinant SENP7, Z-RLRGG-aminoluciferin luminescence, 40 min; inhibition, % at 5 µM; actives 1.5% (n = 330,000); AID 434973, 2010;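 active = inhibition above about 50% at the single test dose, limit read from the data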;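 also: plate controls were DMSO with enzyme for no effect and no enzyme buffer wells for full effect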
SENP8 block-2 – human SENP8 protease inhibitors, primary screen, biochemical, fluorescence, Nedd8 protein substrate, uHTS; Sentrin-specific protease 8 (Homo sapiens), Q96LD8; recombinant SENP8; inhibition, % at 20 µM; actives 0.64% (n = 360,000); AID 602440, 2012; in the data active = inhibition mostly above about 40%, no sharp cut-off; inactive = mostly below about 27%
SENP8 conf – SENP8 protease inhibitors, retest, confirmation, biochemical, luminescence, single concentration | shares compounds with SENP7 block | actives 40% (n = 6,200) | Recombinant SENP8, Z-RLRGG-aminoluciferin luminescence, 60 min | inhibition, % at 12.5 µM | AID 488912, 2010;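 active = mean inhibition across replicates above about 50%, limit read from the data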
SENP6 confirm – SENP6 protease inhibitors, confirmation, biochemical, luminescence, single concentration; inhibition, % at 12.5 µM; AID 488915, 2010; recombinant SENP6, Z-RLRGG-aminoluciferin luminescence; actives 58% (n = 6,200); shares compounds with SENP7 block
SENP7 confirm – SENP7 protease inhibitors, retest, confirmation, biochemical, luminescence, single concentration | inhibition, % at 12.5 µM | actives 69% (n = 6,200) | recombinant SENP7, Z-RLRGG-aminoluciferin luminescence, 40 min | shares compounds with SENP7 block | AID 488917, 2010
Casp3 select – caspase-3 protease inhibitors, confirmation, selectivity assay for SENP inhibitor project, biochemical, single concentration; inhibition, % at 12.5 µM; actives 60% (n = 6,200); shares compounds with SENP7 block; AID 488918, 2010; purified caspase-3, Z-DEVD-aminoluciferin luminescence, 60 min;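 active = mean inhibition above about 50%, limit read from the data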;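 also: plate controls were enzyme with DMSO for no effect and wells without caspase-3 for full effect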
SENP luc ctr – counter-screen for SENP inhibitors: luminescence interference; shares compounds with SENP7 block; Pre-incubated SENP8/Z-RLRGG-aminoluciferin, luciferase luminescence interference; inhibition, % at 12.5 µM; actives 39% (n = 6,200); AID 488919;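 active = mean inhibition above about 50% when retested at one dose, limit read from the data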;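 also: plate controls were DMSO wells with completed reaction for no effect and substrate without enzyme for full effect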
Numbers without * were called inactive; . = no result given. Compounds with a hit are over-represented: about 2.5% of the library has one in this group of screens.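 The calls were made as follows, unless noted: active = mean inhibition above about 50% in the one-dose retest (limit read from the data); inactive = the rest.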

SMILES	SENP1 inh	SENP6 block	SENP8 block-1	SENP7 block	SENP8 block-2	SENP8 conf	SENP6 confirm	SENP7 confirm	Casp3 select	SENP luc ctr
COCCNC(=O)C(c1ccc(F)cc1)N(C(=O)CCC(=O)Nc1ccccn1)c1ccc(C)cc1 (stereo not drawn)	-1	-18	7	0	6	.	.	.	.	.
CC(C)Oc1cccc(C(=O)C2CCCN(Cc3cnc(N4CCOCC4)s3)C2)c1 (stereo not drawn)	1	24	2	4	6	.	.	.	.	.
COc1ccccc1CN(C)C(=O)CN1C(=O)c2ccccc2C1=O	-1	-6	3	0	4	.	.	.	.	.
CCN(CC)c1ccc(C(=O)OCC(=O)Nc2cc(C)on2)cc1	1	4	2	2	-37	.	.	.	.	.
CCC1(C)N=C(c2ccc3c(c2)OCO3)CC(c2ccccc2O)N1 (stereo not drawn)	-6	91*	78*	2	-151	82*	46	13	48	63*
CC(CNC(=O)c1ccccc1Cl)c1ccccc1 (stereo not drawn)	0	4	-5	-13	16	.	.	.	.	.
COc1ccc(C(=O)CC(=O)c2ccccc2)cc1	1	77*	67*	74*	-12	70*	70*	92*	55*	59*
COc1nc(C)ccc1-c1noc(-c2ccccn2)n1	0	48	23	53*	2	45	51*	86*	83*	25
COc1ccc2nc(NC(=O)c3ccccc3F)sc2c1	0	87*	83*	93*	-96	75*	85*	98*	87*	29
O=C(Nc1ccc2c(c1)OCCO2)c1ccc(Cl)cc1Cl	0	71*	49	67*	6	70*	66*	87*	70*	65*
COc1ccc(C(=O)N=c2nc3ccccn3s2)cc1	1	95*	90*	98*	22	88*	91*	96*	82*	36
COCCn1c(=S)[nH]c2cc(C(=O)N(CCO)Cc3ccccc3)ccc2c1=O	0	9	2	-4	-1	.	.	.	.	.
O=C(N/N=C/c1cccnc1)c1ccc(NC(=O)c2ccccc2Cl)cc1	-1	-31	-3	-6	12	.	.	.	.	.
N#C/C(=N\Nc1ccc(S(=O)(=O)N2CCCCCC2)cc1)C(N)=S	3	-18	15	-7	31	.	.	.	.	.
COc1ccccc1C(=O)Nc1nc2ccc(S(C)(=O)=O)cc2s1	-2	-20	-14	13	-87	.	.	.	.	.
Cc1ccc(C(=O)c2c(C)oc3c2C(=O)C(=O)c2ccccc2-3)cc1	7	19	29	51*	106*	22	57*	17	-2	1
O=C(/C(C=Nc1ccc(F)cc1)=C(/O)c1ccco1)C(F)(F)F	-60	77*	47	79*	-117	-2	4	12	36	29
COc1cccc2sc(Nc3nnc(-c4ccc(F)cc4)o3)nc12	-51	75*	44	43	-411	31	42	86*	66*	6
CC1(c2cccc(Br)c2)NC(=O)N(CC(=O)c2ccc3c(c2)OCO3)C1=O (stereo not drawn)	2	.	.	.	14	.	.	.	.	.
Cc1ccc(O)c(NC(=O)c2noc3c2CCCCC3)c1	0	-43	76*	80*	-4	30	24	46	21	41
Cc1ccc(C(=O)OCC(=O)c2ccc(Br)cc2)cc1S(=O)(=O)N1CCOCC1	1	.	.	.	24	.	.	.	.	.
COC(=O)c1ccc(S(=O)(=O)NCc2ccccn2)n1C	0	-3	-14	-3	14	.	.	.	.	.
Cn1c(-c2ccc(Br)o2)nc2ccccc21	-4	97*	95*	99*	4	0	98*	103*	98*	95*
O=c1oc2ccccc2c(NC(c2ccccc2)c2ccccc2)c1[N+](=O)[O-]	0	-20	-11	-11	13	.	.	.	.	.
O=C(CCNS(=O)(=O)/C=C/c1ccccc1)NCCc1c[nH]c2ccccc12	-6	-14	-5	3	0	.	.	.	.	.
SMILES	SENP1 inh	SENP6 block	SENP8 block-1	SENP7 block	SENP8 block-2	SENP8 conf	SENP6 confirm	SENP7 confirm	Casp3 select	SENP luc ctr
COc1ccc2nc(SCC(C)=O)c(C#N)cc2c1	45	69*	61*	60*	-52	0	72*	92*	72*	52*
Cc1ccccc1-n1ncc(C(C)NS(=O)(=O)c2ccccc2Cl)c1C (stereo not drawn)	0	-6	2	2	0	.	.	.	.	.
CCCCN1C(C)=CC(=C2C(=O)c3ccccc3C2=O)C=C1C	29	60*	46	5	22	61*	60*	81*	85*	-1
Cc1ccc(C(=O)C[n+]2cc(-c3ccc(C)cc3)n3c2CCCCC3)cc1	3	14	-8	-14	10	.	.	.	.	.
NC(=O)c1ccc(NC(=O)c2cccc(Oc3ccccc3)c2)cc1	1	38	10	68*	9	-28	-9	0	16	-3
CCN(CC(=O)Nc1c(F)cccc1F)C(=O)CCNS(=O)(=O)c1ccccc1C(F)(F)F	0	-16	-7	-10	6	.	.	.	.	.
Cc1nnc(SCc2cc(=O)[nH]c(/N=C(\N)Nc3ccccc3)n2)s1	1	-18	-1	8	22	.	.	.	.	.
Cc1ccc(C(=O)O)c(C(=O)Nc2nc3ccccc3s2)c1	2	69*	67*	-2	16	90*	91*	100*	95*	76*
CN(C)c1ccc(/C=N/Nc2cccc(C(=O)O)c2)cc1	-15	99*	96*	5	-52	98*	102*	104*	100*	100*
Brc1ccc(/C=N/Nc2ccc3ccccc3n2)cc1	1	78*	62*	59*	-104	-5	-7	18	26	1
CN1c2cccc3cccc(c23)N(C)C1(C)C	4	72*	12	37	-320	-3	4	-4	-4	-5
